Bioassay records deposited in PubChem by several laboratories.
Only some compounds are listed: those with a hit (about 2% of all), similar ones and a draw of the others.
C8 TRAIL sens = viability loss with TRAIL in NB7+C8 cells, primary screen, TRAIL sensitizer project, cell-based, ATPlite luminescence | inhibition (viability loss, TRAIL sensitization), % at 10 µM | 360,000 tested, 1% active | AID 624354, 2012;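 active = compounds causing at least 50% loss of cell viability in the single-dose screen, relative to plate controls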
PPC-1+TRAIL kill = compounds killing PPC-1 cancer cells with TRAIL present, primary screen, TRAIL potentiator project, ATPLite luminescence, uHTS; AID 1443, 2008; PPC-1 cells + TRAIL, ATPLite viability luminescence; 220,000 tested, 0.41% active; cell killing (% activity), % at 4 µM or 5 µM;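 active = cell killing above 50% in the first pass at 4 µM, then a duplicate retest at 5 µM averaging 50% or more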;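 also: plate controls were cells with TRAIL plus DMSO for no effect and medium-only wells lacking cells for full effect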
HSP90 inh = HSP90 inhibitors, primary screen, cell lysate, luminescence; Heat shock protein HSP 90 (rabbit reticulocyte lysate; luciferase refolding); Rabbit reticulocyte lysate, luciferase refolding luminescence, 3 h; 290,000 tested, 0.91% active; inhibition, % at 5.6 µM; AID 1789, 2009;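 active = inhibition above the screen-wide mean plus 3 SD, computed separately per campaign, cut at about 16% in these data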;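 also: 0% = DMSO wells and 100% = 60 µM geldanamycin wells; inhibitors lower the luminescence because luciferase stays unfolded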
FLuc act counter = FLuc activators, initial screening, artefact control for FLuc-dependent activation tests, biochemical, ATPlite luminescence; ATPlite luciferase biochemical, 10 min; 0 = ATP-free wells, 1 = DMSO control; activation factor at 10 µM; 200,000 tested, under 10 active; AID 1027, 2008;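 active = luciferase activation factor, scaled between plate controls, of at least 2 with compound at 10 µM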
Target sequence (P08659 whole entry, looked up): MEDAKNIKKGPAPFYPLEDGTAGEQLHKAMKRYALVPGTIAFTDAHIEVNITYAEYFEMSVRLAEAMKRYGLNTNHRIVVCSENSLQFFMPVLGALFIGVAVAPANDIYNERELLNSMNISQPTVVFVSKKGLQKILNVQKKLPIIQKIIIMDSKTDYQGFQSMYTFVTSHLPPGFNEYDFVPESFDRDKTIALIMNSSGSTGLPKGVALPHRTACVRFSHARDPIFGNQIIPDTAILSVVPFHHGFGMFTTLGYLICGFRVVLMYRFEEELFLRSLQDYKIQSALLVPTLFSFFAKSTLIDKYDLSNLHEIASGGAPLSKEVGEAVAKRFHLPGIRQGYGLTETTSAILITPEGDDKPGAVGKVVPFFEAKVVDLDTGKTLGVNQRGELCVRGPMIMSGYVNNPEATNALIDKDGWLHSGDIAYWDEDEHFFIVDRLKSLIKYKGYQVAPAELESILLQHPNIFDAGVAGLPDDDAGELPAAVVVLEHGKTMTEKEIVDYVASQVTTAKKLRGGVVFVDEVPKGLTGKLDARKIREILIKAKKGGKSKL
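Material: luciferase plus luciferin reagent, cell-free. Medium: PBS buffer for ATP. Also added: ATP substrate, dispensed from a 10.24 µM working solution in PBS. Doses: test compounds dosed from 2 mM stocks in 100% DMSO. Incubation: 10 min post-reagent at room temperature. Technique: light output (luminescence). Read-out basis: luminescence gain marking luciferase activators.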
FLuc inhib CS = firefly luciferase enzyme inhibitors, primary screen, artefact control for luciferase-based inhibitor screens, biochemical, luminescence, ATPLite; 200,000 tested, 1.5% active; Luciferin 4-monooxygenase (Photinus pyralis), P08659; inhibition, % at 10 µM; 10 min;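 active = inhibition above about 50% when tested at 10 µM, limit read from the data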
* = called active by the depositor; / = no result given; ! = repeats disagree.

SMILES | C8 TRAIL sens | PPC-1+TRAIL kill | HSP90 inh | FLuc act counter | FLuc inhib CS
COC(C)c1oc2c(C)c3oc(=O)cc(C)c3cc2c1C (stereo not drawn) | 23 | / | / | / | /
Cc1ccsc1/C=C1/C(=O)NN(c2ccccc2)C1=O | 7 | -10 | -2 | 0.4 | 59*
COc1cccc(C(=O)Nc2ccc(C(F)(F)F)n(C)c2=O)c1 | 44 | 28 | 6 | 0.4 | 56*
O=C(N/N=C1\CCc2ccccc21)c1ccc(O)cc1 | 33 | 33 | -2 | 0.3 | 66*
COc1ccc(-c2cn3cccc(C)c3n2)cc1F | 13 | 8 | 1 | 0.6 | 43
CC(=O)C1=C(O)C(=O)N(c2ccc(Br)cc2)C1c1ccc(Br)cc1 (stereo not drawn) | 0 | / | 3 | / | /
N/C(=N/OC(=O)c1ccccc1Cl)c1nonc1N | 6 | 9 | -3 | 0.5 | 52*
COC(=O)c1cn(C(=O)c2ccc3c(c2)OCO3)c2ccccc12 | 16 | / | / | / | /
Cc1cccc(C(=O)NCCc2csc(C)n2)c1 | 12 | 12 | 0 | 1 | -4
CC(=O)Nc1nc2ccccc2n1CCOc1ccccc1 | 52* | 42 | 7 | 1 | -1
NC(=O)c1ccccc1NC(=O)/C=C/c1c(Cl)cccc1Cl | 23 | 25 | 1 | 0.7 | 31
O=C(Nc1ccc(Oc2c(F)c(F)c(F)c(F)c2F)cc1)OC1CCN2Cc3ccccc3N=C12 (stereo not drawn) | 69* | -17 | 1 | / | /
O=C(c1ccncc1)N(Cc1cc2ccccc2[nH]c1=O)C1CCCCC1 | 76* | 12 | -3 | 1 | -4
CN(C)c1ccc(/C=N/N=C2/NC(=O)/C(=C/c3ccc([N+](=O)[O-])cc3)S2)cc1 | 87* | 54* | 15 | 0.1 | 89*
N#C/C(=C\c1ccco1)c1nc2ccccc2s1 | 46 | 38 | 6 | 0.3 | 68*
CNC(=O)c1ccc(-c2ccc(OC)cc2)s1 | 31 | 36 | 0 | 0.4 | 61*
CCCCNC(=O)[C@@H]1CSC2c3ccccc3C(=O)N21 (stereo partly drawn) | -9 | / | 1 | / | /
CCCc1nnc(SCC(=O)Nc2ccc(NC(C)=O)cc2)n1-n1cccc1 | 21 | / | / | / | /
Cc1ccc(S(=O)(=O)NCCC(=O)NCCOc2ccccc2)cc1 | -11 | / | / | / | /
CCSc1nnc(NC(=O)CSc2nc3c(cc2C#N)CCCC3)s1 | 39 | 31 | 4 | 0.9 | 9
COc1cccc(/C=N/NC(=O)C(c2ccncc2)N2CCOCC2)c1 (stereo not drawn) | -4 | 11 | -1 | / | /
Cc1ccc(C(=O)c2c(C)oc3c2C(=O)C(=O)c2ccccc2-3)cc1 | 97* | 17 | 8 | 1 | 2
N#C/C(=C/c1ccco1)c1nc2ccccc2s1 | 42 | 25 | 2 | 0.3 | 70*
Cc1ccnc(NC(=S)NC(=O)/C=C/c2ccc(Cl)cc2)c1 | 2 | 10 | 1 | 1 | 0
CCOC(=O)CSc1nnc(NC(=O)c2ccc3c(c2)OCO3)s1 | 70* | / | 10 | / | /
SMILES | C8 TRAIL sens | PPC-1+TRAIL kill | HSP90 inh | FLuc act counter | FLuc inhib CS
Cc1occc1-c1nnc(SCC(=O)N2CCCCC2)o1 | -17 | 10 | 0 | 1 | -2
COc1ccc(NC(=O)c2nc(S(=O)(=O)Cc3cccc(C)c3)ncc2Cl)c(OC)c1 | 52* | / | 1 | / | /
O=C(NC(=S)Nc1ccccc1)c1ccc(-c2ccccc2)cc1 | -10 | 54* | 2 | 0.9 | 9
FC(F)(F)c1ccc(-c2nc3ccccc3s2)cc1 | -14 | / | / | / | /
CCOc1ccc(CCNC(=O)CCNS(=O)(=O)c2ccc3c(c2)CCN3C(C)=O)cc1OCC | 5 | / | 2 | / | /
CN1CCN(c2ccc(-c3cccc(NC(=O)COc4ccc(Cl)cc4Cl)c3)nn2)CC1 | 67* | / | / | / | /
COc1ccc(C(=O)CN2C(=O)c3ccccc3S2(=O)=O)cc1Br | 20 | / | 5 | / | /
CCOc1ccc(-c2cc(C(=O)N3CCC(C)CC3)c3ccccc3n2)cc1 | 54* | / | 0 | / | /
CC(=O)c1cnc2ncnn2c1C | 19 | 13 | 1 | 1.1 | -6
O=C(N/N=C/C(Cl)=C/c1ccccc1)c1ccco1 | 31 | 5 | 0 | 0.4 | 64*
CN(C)CCNC(=O)c1cc2c(s1)-c1ccc(Cl)cc1SC2 | 97* | / | -7 | / | /
CNc1c(NS(=O)(=O)c2cc(Cl)ccc2OC)c(=O)oc2ccccc12 | 1 | / | 1 | / | /
CC(=O)Oc1ccc(Oc2ccc(-c3noc(C)n3)cc2)cc1 | 34 | -14 | 1 | 1 | 0
N=c1sccn1CC(=O)Nc1cccc(S(=O)(=O)N2CCCCCC2)c1 | -4 | 2 | 1 | 1.1 | -9
Cc1[nH]c2ccccc2c1/C=N/NC(N)=S | -13 | -8 | 8 | / | /
C=CCn1c(C)cc(C(=O)COC(=O)c2cncc(Br)c2)c1C | 7 | / | / | / | /
O=C(CSc1ccc(-c2ccccn2)nn1)N1CCCC1 | 2 | 2 | 2 | 1.1 | -6
Cc1nc2c(N)nn(C)c2nc1C | -6 | / | / | / | /
CCOc1ccc(/C=N/Nc2ccccn2)cc1 | 59* | 45 | 4 | 0.2 | 82*
COc1cccc(C=C2Cc3ccccc3C2=O)c1 | -2 | / | / | / | /
CC(C)(C)c1ccc(/C=C/C(=O)NC2=NCCS2)cc1 | 52* | 34 | 0 | 0.5 | 46
Cc1nc2cc(NC(=O)c3ccco3)ccc2n1C | 51* | / | 13 | / | /
CC1(C(=O)NCc2cccc(Cl)c2)Cc2c(-c3ccc4c(c3)OCO4)ccnc2O1 (stereo not drawn) | 27 | / | / | / | /
Cc1ccccc1-c1cc(C(=O)O)n(CC2CC(c3cccnc3)=NO2)n1 (stereo not drawn) | -1 | / | / | / | /
Cc1cnc(NC(=O)Cc2ccc(C)c(C)c2)s1 | 17 | / | -3 | / | /
Nc1cccc2c1C(=O)N(Cc1cccc(Cl)c1)C2=O | -4 | -14 | 4 | 1 | 1
O=C(Nc1sc2c(c1C(=O)O)CCCCC2)c1ccccc1 | 38 | 36 | 4 | 0.3 | 72*
